From ChEMBL document CHEMBL1126664, “Pyrazoline bisphosphonate esters as novel antiinflammatory and antiarthritic agents” (1993) come the findings set out here.

In general, inhibition in vivo refers to the drop in the measured response relative to a control, in per cent.

What all share (assay type): functional
Test [1] deals with Mus musculus. In words: Inhibition of delayed type hypersensitivity granuloma results at 200 mg/kg in wet weight. The essentials:
(§1)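 Groups of 10 female CF-1 mice (25 g) were sensitised sc over the inguinal lymph node with mBSA emulsion in Freund's incomplete adjuvant plus dextran. Two mBSA-soaked hydroxyapatite disks were implanted per mouse. Sc dosing ran daily from implantation to day 9, then granulomas were excised for wet and dry weights. Student's paired t test.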

Test [2] has as its system Mus musculus. In words: Inhibition of delayed type hypersensitivity granuloma results at 200 mg/kg in dry weight. Summed up:
as §1

In test [3] the test system is Mus musculus. The test is described as follows: Inhibition of delayed type hypersensitivity granuloma results at 100 mg/kg in dry weight. Summed up: as §1
Test [4] concerns Mus musculus. The test is described as follows: Inhibition of delayed type hypersensitivity granuloma results at 100 mg/kg in wet weight. The essentials: as §1
In test [5] the test system is Mus musculus. In words: Inhibition of antigen-induced arthritis (AIA) in mice at the dose of 100 mg/kg in the non-injected paw.
For test [6], the system named is Mus musculus. In words: Inhibition of antigen-induced arthritis (AIA) in mice at the dose of 200 mg/kg in the non-injected paw.
In test [7] the test system is Rattus norvegicus. The test is described as follows: Inhibition of rat adjuvant induced polyarthritis (AIP) at the dose of 100 mg/kg in the injected paw. Summed up:
(§2)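 Rats received adjuvant (M. tuberculosis in mineral oil) into the left hindpaw on day 0. Compounds in sterile saline, pH 7.0, were given sc once daily for 28 days, with sc vehicle arthritic controls. Paw volume change in injected and noninjected hindpaws was measured on day 28 by mercury-displacement plethysmography.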

The test system of test [8] is Rattus norvegicus. The test is described as follows: Inhibition of rat adjuvant induced polyarthritis (AIP) at the dose of 100 mg/kg in the non-injected paw. Summed up:
as §2

The subject of test [9] is Rattus norvegicus. In words: Inhibition of rat adjuvant induced polyarthritis (AIP) at the dose of 15 mg/kg in the non-njected paw. Summed up: as §2
For test [10], the system named is Rattus norvegicus. The test is described as follows: Inhibition of rat adjuvant induced polyarthritis (AIP) at the dose of 15 mg/kg in the injected paw. Summed up:
as §2

Test [11] has as its system Mus musculus. The test is described as follows: Inhibition of antigen-induced arthritis (AIA) in mice at the dose of 50 mg/kg in the non-injected paw.
Test [12] has as its system Rattus norvegicus. The test is described as follows: Inhibition of rat adjuvant induced arthritis (AIP) at the dose of 60 mg/kg in the non-injected paw. Summed up: as §2
The subject of test [13] is Mus musculus. In words: Inhibition of antigen-induced arthritis (AIA) in mice at the dose of 100 mg/kg. The essentials:
(§3)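 Mice were immunised, boosted after 7 days, and challenged 14 days later with 200 μg mBSA in saline into the left rear stifle joint. Dosing was sc in saline at pH 7.0, 5 of 7 days, from challenge (day 0) to day 28. H&E sagittal joint sections were graded 1–5 each for soft tissue inflammation, pannus, and cartilage and bone erosion, then summed (max 20). One-way ANOVA vs vehicle.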

Test [14] concerns Mus musculus. The test is described as follows: Inhibition of delayed type hypersensitivity granuloma results at 25 mg/kg in dry weight. The essentials:
as §1

Test [15] has as its system Mus musculus. In words: Inhibition of delayed type hypersensitivity granuloma results at 50 mg/kg in dry weight. Summed up:
as §1

Test [16] relates to Rattus norvegicus. In words: Inhibition of rat adjuvant induced arthritis (AIP) at the dose of 5 mg/kg in the non-injected paw. The essentials: as §2
Test [17] relates to Mus musculus. In words: Inhibition of antigen-induced arthritis (AIA) in mice at the dose of 200 mg/kg. Summed up: as §3
The subject of test [18] is Mus musculus. The test is described as follows: Inhibition of delayed type hypersensitivity granuloma results at 50 mg/kg in wet weight. The essentials: as §1
Test [19] concerns Rattus norvegicus. The test is described as follows: Inhibition of rat adjuvant induced polyarthritis (AIP) at the dose of 5 mg/kg in the injected paw. Summed up:
as §2

Test [20] has as its system Rattus norvegicus. In words: Inhibition of rat adjuvant induced arthritis (AIP) at the dose of 15 mg/kg in the non-injected paw. The essentials:
as §2

Test [21] deals with Rattus norvegicus. The test is described as follows: Inhibition of rat adjuvant induced arthritis (AIP) at the dose of 100 mg/kg in the non-injected paw. Summed up:
as §2

Test [22] relates to Mus musculus. In words: Inhibition of antigen-induced arthritis (AIA) in mice at the dose of 50 mg/kg. The essentials:
as §3

The test system of test [23] is Mus musculus. In words: Inhibition of antigen-induced arthritis (AIA) in mice at the dose of 25 mg/kg. The essentials:
as §3

Test [24] deals with Rattus norvegicus. In words: Inhibition of rat adjuvant induced polyarthritis (AIP) at the dose of 60 mg/kg in the injected paw. The essentials:
as §2

Test [25] deals with Mus musculus. In words: Inhibition of delayed type hypersensitivity granuloma results at 25 mg/kg in wet weight. The essentials:
as §1

For test [26], the system named is Rattus norvegicus. The test is described as follows: Inhibition of rat adjuvant induced polyarthritis (AIP) at the dose of 15 mg/kg in the non-injected paw. Summed up: as §2

On to `CCOP(=O)(OCC)C1(P(=O)(OCC)OCC)CC(C(=O)CC)=NN1`, for which the inhibition in vivo at 200 mg/kg in the test on Mus musculus [1] came out at 28%; in the test on Mus musculus [2], 35%.

On to `CCOP(=O)(OCC)C1(P(=O)(OCC)OCC)CC(C(=O)c2ccc(C)cc2)=NN1`, for which the results for the inhibition in vivo at 100 mg/kg in the test with Mus musculus [3] and with Mus musculus [4] were 22% and 20%, respectively.

For `CCOP(=O)(OCC)C1(P(=O)(OCC)OCC)CC(C(=O)c2ccccc2)=NN1CCCN1N=C(C(=O)c2ccccc2)CC1(P(=O)(OCC)OCC)P(=O)(OCC)OCC`, the values for the inhibition in vivo at 100 mg/kg in the test on Mus musculus [3] and in the test with Mus musculus [4] were 5% and 10%, respectively.

Turning to `CCOP(=O)(OCC)C1(P(=O)(OCC)OCC)CC(C(=O)c2ccc(Cl)cc2)=NN1`, the values for the inhibition in vivo at 100 mg/kg in the test on Mus musculus [3] and in the test with Mus musculus [4] were 33% and 28%, respectively.

`CCOP(=O)(OCC)C1(P(=O)(OCC)OCC)CC(C(=O)C2CCCCC2)=NN1`: the inhibition in vivo at 100 mg/kg was 3% in the test with Mus musculus [5]; 31% in the test on Mus musculus [3]; 16% in the test with Rattus norvegicus [7]; 29% with Rattus norvegicus [8]; 33% with Mus musculus [4]. Also, in the test with Mus musculus [6], the inhibition in vivo at 200 mg/kg is 11%. The inhibition in vivo at 15 mg/kg amounted to 14% in the test on Rattus norvegicus [9] and 9% in the test with Rattus norvegicus [10]. In addition, in the test on Mus musculus [11], the inhibition in vivo at 50 mg/kg stood at 30%.

Regarding `O=C(C1=NNC(P(=O)(O)O)(P(=O)(O)O)C1)C1CCCCC1`, the inhibition in vivo at 100 mg/kg was 16% in the test with Mus musculus [3] and 1% in the test with Mus musculus [4].

As for `CCOP(=O)(OCC)C1(P(=O)(OCC)OCC)CC(C(=O)c2ccccc2)=NN1Cc1cccc(CN2N=C(C(=O)c3ccccc3)CC2(P(=O)(OCC)OCC)P(=O)(OCC)OCC)c1`, the inhibition in vivo at 100 mg/kg in the test with Mus musculus [3] is -31%.

Turning to `CCOP(=O)(OCC)C1(P(=O)(OCC)OCC)CC(C(=O)c2ccccc2)=NN1`, the inhibition in vivo at 60 mg/kg worked out at 56% with Rattus norvegicus [12] and 23% in the test with Rattus norvegicus [24]. Also, the inhibition in vivo at 100 mg/kg with Mus musculus [13] was found to be 48%; in the test on Mus musculus [3], 51%; with Rattus norvegicus [7], 13%; in the test with Mus musculus [4], 56%; with Rattus norvegicus [21] it was 50%. For the same molecule, the inhibition in vivo at 25 mg/kg amounted to 42% with Mus musculus [14], 16% in the test on Mus musculus [23] and 36% in the test on Mus musculus [25]. Moreover, the inhibition in vivo at 50 mg/kg was found to be 42% in the test on Mus musculus [15], 33% in the test on Mus musculus [18] and 35% with Mus musculus [22]. Moreover, the inhibition in vivo at 5 mg/kg was determined as 50% with Rattus norvegicus [16] and 28% in the test with Rattus norvegicus [19]. Besides, the inhibition in vivo at 200 mg/kg in the test on Mus musculus [17] turned out to be 48%. Besides, the inhibition in vivo at 15 mg/kg with Rattus norvegicus [20] was determined as 31%; in the test on Rattus norvegicus [10], 25%.

Turning to `CCOP(=O)(OCC)C1(P(=O)(OCC)OCC)CC(C(=O)c2ccc(OC)cc2)=NN1`, the inhibition in vivo at 100 mg/kg in the test with Mus musculus [13] is 23%; with Mus musculus [3], 50%; with Rattus norvegicus [7], 0%; with Rattus norvegicus [8] it was 16%; in the test on Mus musculus [4] it was 35%. Further, the inhibition in vivo at 15 mg/kg with Rattus norvegicus [26] was found to be 17%; in the test with Rattus norvegicus [10] it was 12%.
